Source: PubChem BioAssay (The Scripps Research Institute Molecular Screening Center)
M4 PAM = potentiates acetylcholine response at human M4 receptor; 360,000 tested, 0.4% active; activation, % at 3 µM; P08173; CHO-K1 hM4/Gqi5, Fluo-8 calcium fluorescence, ACh EC20; 0% = ACh EC20, 100% = maximal ACh;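 active = activation above its plate's cutoff, the mean activation of sample wells plus 3 SD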
M4 antag = CHRM4 antagonism in calcium assay | P08173 | CHO-hM4 cells, ACh EC80, Fluo-8 calcium fluorescence | inhibition, % at 3 µM | 360,000 tested, 0.73% active | AID 624125;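 active = inhibition above its plate's cutoff, the mean inhibition of sample wells plus 3 SD, cut at about 27% in these data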
CHRM5 PAM = potentiates acetylcholine response at human M5 receptor; P08912; CHO-K1 hM5, Fluo-8 calcium, ACh EC20 PAM; 0% = ACh EC20, 100% = ACh EC100; activation, % at 3 µM; 360,000 tested, 0.3% active; AID 624038;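 active = activation above the run cutoff, the mean activation of all test compounds plus 3 SD, cut at about 18% in these data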
Target sequence (P08912 whole entry, looked up): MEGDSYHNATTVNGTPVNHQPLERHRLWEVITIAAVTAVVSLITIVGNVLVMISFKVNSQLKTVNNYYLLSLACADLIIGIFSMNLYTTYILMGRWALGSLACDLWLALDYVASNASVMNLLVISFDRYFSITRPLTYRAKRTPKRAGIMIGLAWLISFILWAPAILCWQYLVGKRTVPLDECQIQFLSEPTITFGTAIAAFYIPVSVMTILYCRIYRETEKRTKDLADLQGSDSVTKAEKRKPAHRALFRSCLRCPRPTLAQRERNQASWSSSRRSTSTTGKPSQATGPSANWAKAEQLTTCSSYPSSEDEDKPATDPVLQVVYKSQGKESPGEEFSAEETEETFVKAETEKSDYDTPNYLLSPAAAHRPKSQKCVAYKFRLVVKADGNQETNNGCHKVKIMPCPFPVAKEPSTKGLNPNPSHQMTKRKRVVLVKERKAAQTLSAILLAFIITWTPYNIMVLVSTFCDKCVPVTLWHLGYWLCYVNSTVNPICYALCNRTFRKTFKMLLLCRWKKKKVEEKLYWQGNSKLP
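Measured by: Fluo-8 calcium fluorescence; material: human M5 receptor in CHO-K1 cells; schedule: Post-acetylcholine fluorescence recording 140 s; benchmarks: low control EC20 acetylcholine (0%), high control EC100 acetylcholine (100%); read-out: Max/basal fluorescence ratio as % of EC20–EC100 ACh window; compound: single dose, 3 µM nominal final test concentration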
CHRM5 antagonist = antagonists of human muscarinic M5 receptor (CHRM5); P08912; CHO-hM5 cells, Fluo-8 calcium fluorescence, ACh EC80; inhibition, % at 3 µM; 360,000 tested, 0.59% active; AID 624040;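 active = inhibition above a per-plate cutoff, the mean of that plate's test compounds plus 3 SD, cut at about 27% in these data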
CHRM5 agonist = CHRM5 agonism in calcium assay | CHO-K1 hM5 cells, Fluo-8 calcium fluorescence; 0% DMSO wells, 100% maximal acetylcholine response | activation, % at 3 µM | 360,000 tested, 0.19% active | AID 624037;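 active = activation above the run's mean over test compounds plus 3 SD, cut at about 23% in these data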;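 also: signal is peak over basal fluorescence ratio across the kinetic read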
M4 ag = agonists of human muscarinic M4 receptor (CHRM4) | activation, % at 3 µM | CHO-K1 hM4/Gqi5, Fluo-8 calcium fluorescence; vehicle 0%, full acetylcholine response 100% | 360,000 tested, 0.14% active | P08173;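 active = activation above the run mean over all test wells plus 3 SD, cut at about 32% in these data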;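 also: peak over basal fluorescence ratio per well then scaled between controls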
Numbers stand for hits; . = inactive. A selection: hits, their analogues and other compounds. The true share with any hit is near 1.8%.

SMILES | M4 PAM | M4 antag | CHRM5 PAM | CHRM5 antagonist | CHRM5 agonist | M4 ag
CCOC(=O)C1(CC)Oc2ccccc2C(c2ccc(OC)cc2)=C1C(=O)OC (centres undefined) | . | . | . | . | . | .
COc1ccc(Oc2ncnc3sccc23)cc1 | . | . | 18.3 | . | . | .
Cc1cc(C)n(-c2nc(Nc3ccccc3C(F)(F)F)nc(-n3nc(C)cc3C)n2)n1 | . | . | . | 30 | . | .
CC1CCC(NS(=O)(=O)c2ccc(N3CCCC3=O)cc2)CC1 (centres undefined) | . | 32 | . | . | . | .
CCCCn1nnnc1C(c1cccs1)N1CCN(C/C=C/c2ccccc2)CC1 (centres undefined) | . | . | . | . | . | .
COc1ccccc1/C=C/C(=O)OCC(=O)c1c(N)n(C)c(=O)n(C)c1=O | . | . | 19 | . | . | .
Cc1ccc2c(C(=O)CCl)c(C)[nH]c2c1 | . | . | . | . | . | .
O=C1CCc2cc(S(=O)(=O)NCc3ccccc3Cl)cc3c2N1CC3 | . | . | . | . | . | .
O=C(COc1ccc([N+](=O)[O-])cc1)NNC(=O)Nc1cccc(F)c1 | . | . | . | 29 | . | .
CCC(C(=O)OCC(=O)C1(O)CCC2C3CCC4=CC(=O)CCC4(C)C3C(O)CC21C)C(C)C (centres undefined) | . | 28.5 | . | . | . | .
O=C(CCCC1=NS(=O)(=O)c2ccccc2N1)N1CCN(c2ccc(Cl)cc2)CC1 | . | . | . | . | . | .
CCN(CC)CCCCCCCCOC(=O)c1cc(OC)c(OC)c(OC)c1 | . | 29 | . | . | . | .
CCN(CC)CCC(C)OC(c1ccccc1)c1ccccc1 (centres undefined) | . | . | . | 38 | . | .
CCOC(=O)c1[nH]ncc1CN1CCCC(C(=O)c2cccc(OC(C)C)c2)C1 (centres undefined) | . | . | . | . | . | .
O=C(COC(=O)C1COc2ccccc2O1)Nc1cccc(Cl)c1 (centres undefined) | . | . | . | . | . | .
O=c1/c(=C/c2ccccc2)sc2nnc(-c3cccs3)n12 | . | . | 19 | . | . | .
Cn1c(=O)c2nc(NCc3ccccc3)cnc2n(C)c1=O | . | . | . | . | . | .
CSc1ccc(/C=N/NC(=O)CN2CCN(Cc3ccc(C)cc3)CC2)cc1 | . | 42.2 | . | . | . | .
COc1ccc(/C=C/C(=O)Nc2ccccc2C(F)(F)F)cc1 | 21 | . | . | . | . | .
CCn1c(=O)c(=O)[nH]c2c(=O)oc3ccc(S(=O)(=O)Nc4ccccc4)cc3c21 | . | . | . | . | . | .
CCN(CC)c1ccc2c(-c3ccc(S(=O)(=O)O)cc3S(=O)(=O)[O-])c3ccc(=[N+](CC)CC)cc-3oc2c1 | . | . | . | . | . | 78.5
Cc1ccc(C(=O)NCc2ccco2)cc1Br | 20 | . | . | . | . | .
Cc1cc(C(C)(C)CC(C)(C)C)ccc1OCCOCC[N+](C)(C)Cc1ccccc1 | . | 27.2 | . | . | . | .
COCCCN1C(=O)c2ccc(C(=O)Nc3ccc(C)cc3C)cc2C1=O | . | . | . | . | . | .
N#Cc1nc(-c2cccs2)oc1N1CCN(Cc2ccccc2)CC1 | . | 85 | . | . | . | .
SMILES | M4 PAM | M4 antag | CHRM5 PAM | CHRM5 antagonist | CHRM5 agonist | M4 ag
Fc1ccc(-c2csc3[n+]2CCS3)cc1 | . | . | . | . | . | .
O=C(NCc1ccccc1)c1ccc(CS(=O)(=O)c2ccccc2)o1 | . | . | 21.9 | . | . | .
CCOc1ccc(NC(=O)C2CCC(C)(C(=O)O)C2(C)C)cc1 (centres undefined) | . | . | . | . | . | .
CCOC(=O)/C=c1\s/c(=C\c2ccc(C(F)(F)F)cc2)c(=O)n1CC(=O)NCc1ccco1 | . | . | . | . | . | .
CCCCCCC[N+](CC)(CC)CCCCc1ccc(Cl)cc1 | . | 38.5 | . | . | . | .
Cc1nn(CC(=O)Nc2ccc(C(=O)N3CCCC3)cc2)c(=O)c2ccccc12 | . | . | 39 | . | . | .
CCOC(=O)Cn1c(=N)n(CCOc2ccc3ccccc3c2)c2ccccc21 | . | . | . | . | . | 39
O=c1[nH]c(-c2ccccc2)nc(CN2CCCCC2)c1O | 20.9 | . | . | . | . | .
CCCCN(C(=O)c1ccncc1)c1c(N)n(CCC)c(=O)[nH]c1=O | . | . | . | . | . | .
CN(C(=O)COC(=O)CNC(=O)c1ccccc1F)C1CCCCC1 | 23 | . | . | . | . | .
O=C(NCc1ccccc1)c1cc[n+]([O-])cc1 | . | . | . | . | . | .
CCCC1NC(=O)c2cccnc2-n2c1nc1cc(F)c(F)cc1c2=O (centres undefined) | . | . | . | . | . | .
CC1=NNC(=O)/C1=C\c1cn(-c2ccccc2)nc1-c1ccc(F)cc1 | . | . | . | 49.6 | . | .
CCN1CCN(c2ccc(NC(=O)c3cccc(S(=O)(=O)N4CCCC4)c3)cc2)CC1 | . | . | . | 49.6 | . | .
Cc1csc(NC(=O)C2CC(=O)N(c3ccc4c(c3)OCCO4)C2)n1 (centres undefined) | . | . | . | . | . | .
Cn1nc(Cc2n[nH]c(=S)n2C)c2ccccc2c1=O | . | . | . | . | . | .
COc1ccc(C(=O)Nc2ccc3[nH]ncc3c2)cc1OC | . | . | . | . | . | .
COC(=O)c1cccc(NC(=O)Nc2ccc(Cl)cc2)c1 | . | . | . | . | . | .
COC(=O)[C@@]1(Cc2ccccc2)[C@H]2C(=O)N(C)C(=O)[C@H]2[C@H]2CN=C(SCc3ccc(C#N)cc3)N21 | . | . | . | . | . | .
CCOC(=O)c1c(NC(=O)CSc2nnc(-c3ccccc3)o2)sc(C(C)=O)c1C | 15 | . | . | . | . | .
Cc1ccc2occ(/C=N/NC(=O)c3ccncc3)c(=O)c2c1 | 19.8 | . | . | . | . | .
COCCN(C(=O)COC(=O)c1cccnc1SC)c1c(N)n(Cc2ccccc2)c(=O)[nH]c1=O | 22.0 | . | . | . | . | .
CC(C)Nc1nc(NCCN2CCNC2=O)c2sccc2n1 | . | . | . | . | . | .
Cc1nc(C)n(C(C)CNS(=O)(=O)c2ccc(Cl)cc2)n1 (centres undefined) | . | . | . | . | . | .
C[N+](C)(CCOc1ccccc1)Cc1ccccc1 | . | . | . | . | . | .
CC1=NNC(=O)/C1=C\c1cn(-c2ccccc2)nc1-c1cccs1 | . | 60.1 | . | . | 23.7 | .
